As usually defined, the IC50 is the concentration needed to halve the response being measured. In general, MIC refers to the lowest concentration that inhibits growth of the organism. Higher therefore signals a less susceptible organism.

Data set [1] concerns Saccharomyces cerevisiae. Kind of data set: Antifungal activity against Saccharomyces cerevisiae DSY 415 expressing Candida albicans CDR1 after 40 to 48 hrs by serial dilution method in presence of 33 uM fluconazole. In kind it is functional, organism-based. In outline: (§1)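 S. cerevisiae strains carrying C. albicans efflux pumps, grown 1-2 days from frozen stocks on YNB-URA/TRYP selection agar at 30 °C. Modified NCCLS broth microdilution: serial dilutions in 0.9% saline (compounds dissolved in DMSO), inoculum 1.0 × 10^4 CFU/mL in YPD. Incubated 30 °C for 40-48 h and read at 630 nm before and after. IC50 = 50% growth inhibition; MIC = lowest concentration with no detectable growth.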

Data set [2] deals with Saccharomyces cerevisiae. Kind of data set: Potentiation of fluconazole-induced antifungal activity against Saccharomyces cerevisiae DSY 426 expressing Candida albicans FLU1 assessed as fractional inhibitory concentration at 3.8 uM after 40 to 48 hrs by checkerboard assay. In kind it is functional. The essentials: (§2)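 Checkerboard in 96-well format: FLU serially diluted along one axis and partner agent along the other, covering all combinations. S. cerevisiae pump strains or null strain at 1.0 × 10^4 CFU/mL in YPD, 30 °C for 40-48 h, growth read at 630 nm. FIC uses IC50 endpoint; FLU at 0.5 µM (null pump), 50 µM (CDR1, MDR1), 1.56 µM (CDR2), 3.13 µM (FLU1).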

Data set [3] relates to Saccharomyces cerevisiae. Kind of data set: Potentiation of fluconazole-induced antifungal activity against Saccharomyces cerevisiae DSY 416 expressing Candida albicans MDR1 assessed as fractional inhibitory concentration at 3.8 uM after 40 to 48 hrs by checkerboard assay. In kind it is functional. The essentials:
as §2

Data set [4] deals with Saccharomyces cerevisiae. The data set can be described thus: Potentiation of fluconazole-induced antifungal activity against Saccharomyces cerevisiae DSY 390 assessed as fractional inhibitory concentration at 3.8 uM after 40 to 48 hrs by checkerboard assay. It counts as functional. The essentials: as §2
Data set [5] deals with T47D. The data set can be described thus: Cytotoxicity against human T47D cells at 10 uM after 48 hrs by neutral red staining. It counts as cell-based. The essentials:
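T47D cells in DMEM/F12 with 10% FBS and penicillin/streptomycin, plated at 30 000 cells/well. After 24 h, compound added at final 0.03-10 µM and incubated 24 and 48 h at 37 °C. Then Neutral Red 0.15 mg/mL for 2 h, lysis in 0.04 N HCl/2-propanol, A540 minus A630. Viability given as percent of control.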

Data set [6] has as its system Saccharomyces cerevisiae. Kind of data set: Potentiation of fluconazole-induced antifungal activity against Saccharomyces cerevisiae DSY 417 expressing Candida albicans CDR2 assessed as fractional inhibitory concentration at 3.8 uM after 40 to 48 hrs by checkerboard assay. It counts as functional. In outline: as §2
The test system of data set [7] is Saccharomyces cerevisiae. Kind of data set: Antifungal activity against Saccharomyces cerevisiae DSY 415 expressing Candida albicans CDR1 after 40 to 48 hrs by serial dilution method in absence of fluconazole. In kind it is functional, organism-based. The essentials: as §1
The test system of data set [8] is Saccharomyces cerevisiae. The data set can be described thus: Antifungal activity against Saccharomyces cerevisiae DSY 416 expressing Candida albicans MDR1 after 40 to 48 hrs by serial dilution method in absence of fluconazole. It counts as functional, organism-based. The note with it: DSY 416, MDR1. The essentials: as §1
Data set [9] concerns Saccharomyces cerevisiae. Kind of data set: Antifungal activity against Saccharomyces cerevisiae DSY 415 expressing Candida albicans CDR1 after 40 to 48 hrs by serial dilution method. It counts as functional, organism-based. In outline: as §1
Data set [10] concerns Saccharomyces cerevisiae. Kind of data set: Potentiation of fluconazole-induced antifungal activity against Saccharomyces cerevisiae DSY 415 expressing Candida albicans CDR1 assessed as fractional inhibitory concentration at 3.8 uM after 40 to 48 hrs by checkerboard assay. It counts as functional. The essentials: as §2
The subject of data set [11] is Saccharomyces cerevisiae. Kind of data set: Antifungal activity against Saccharomyces cerevisiae DSY 416 expressing Candida albicans MDR1 after 40 to 48 hrs by serial dilution method in presence of 33 uM fluconazole. In kind it is functional, organism-based. The note with it: DSY 416, MDR1. The essentials:
as §1

Data set [12] deals with T1, Multidrug resistance protein 1 (Candida albicans (strain SC5314 / ATCC MYA-2876) (Yeast)) (UniProt Q5ABU7).
T1 sequence (whole entry): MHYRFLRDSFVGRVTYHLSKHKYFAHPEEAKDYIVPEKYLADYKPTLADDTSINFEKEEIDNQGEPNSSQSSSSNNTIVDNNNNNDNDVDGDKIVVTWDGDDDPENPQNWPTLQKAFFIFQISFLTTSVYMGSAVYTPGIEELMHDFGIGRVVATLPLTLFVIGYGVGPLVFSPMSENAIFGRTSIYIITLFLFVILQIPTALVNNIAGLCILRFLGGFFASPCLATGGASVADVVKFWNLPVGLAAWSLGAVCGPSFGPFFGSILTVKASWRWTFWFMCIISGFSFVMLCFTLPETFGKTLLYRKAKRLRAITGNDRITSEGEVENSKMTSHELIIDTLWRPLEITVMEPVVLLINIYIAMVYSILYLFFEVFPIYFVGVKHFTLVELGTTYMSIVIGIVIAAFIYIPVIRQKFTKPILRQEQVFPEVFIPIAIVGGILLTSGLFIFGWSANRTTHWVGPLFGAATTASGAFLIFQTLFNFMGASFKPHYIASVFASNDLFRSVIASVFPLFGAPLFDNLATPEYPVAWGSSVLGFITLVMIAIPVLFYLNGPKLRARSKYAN
Kind of data set: Inhibition of Candida albicans MDR1-mediated fluconazole resistance in Saccharomyces cerevisiae DSY 416 up to 90 uM.

Data set [13] relates to Saccharomyces cerevisiae. Kind of data set: Potentiation of fluconazole-induced antifungal activity against Saccharomyces cerevisiae DSY 390 assessed as fractional inhibitory concentration at 0.1 uM after 40 to 48 hrs by checkerboard assay. In kind it is functional. The essentials:
as §2

The test system of data set [14] is Saccharomyces cerevisiae. Kind of data set: Antifungal activity against Saccharomyces cerevisiae DSY 426 expressing Candida albicans FLU1 after 40 to 48 hrs by serial dilution method. It counts as functional, organism-based. In outline: as §1
For data set [15], the system named is Saccharomyces cerevisiae. Kind of data set: Potentiation of fluconazole-induced antifungal activity against Saccharomyces cerevisiae DSY 416 expressing Candida albicans MDR1 assessed as fractional inhibitory concentration at 0.1 uM after 40 to 48 hrs by checkerboard assay. In kind it is functional. The essentials: as §2
Data set [16] concerns Saccharomyces cerevisiae. Kind of data set: Potentiation of fluconazole-induced antifungal activity against Saccharomyces cerevisiae DSY 417 expressing Candida albicans CDR2 assessed as fractional inhibitory concentration at 0.1 uM after 40 to 48 hrs by checkerboard assay. It counts as functional. In outline: as §2
The subject of data set [17] is Saccharomyces cerevisiae. Kind of data set: Antifungal activity against Saccharomyces cerevisiae DSY 416 expressing Candida albicans MDR1 after 40 to 48 hrs by serial dilution method. In kind it is functional, organism-based. The note with it: for MIC: DSY 416; for IC50: DSY 416, MDR1. In outline: (§3)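 S. cerevisiae strains (null pump DSY 390, or carrying C. albicans CDR1, MDR1, CDR2, FLU1 pumps) were grown from −80 °C glycerol stocks on YNB-URA/TRYP selection agar at 30 °C. The modified NCCLS broth microdilution used compound serially diluted in 0.9% saline from DMSO, with YPD inoculum at 1.0 × 10^4 CFU/mL final. Plates were read at OD630 before and after 40-48 h at 30 °C. IC50 = 50% growth inhibition; MIC = no detectable growth.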

The test system of data set [18] is Saccharomyces cerevisiae. The data set can be described thus: Antifungal activity against Saccharomyces cerevisiae DSY 417 expressing Candida albicans CDR2 after 40 to 48 hrs by serial dilution method. In kind it is functional, organism-based. In outline:
as §3

For data set [19], the system named is Saccharomyces cerevisiae. Kind of data set: Antifungal activity against Saccharomyces cerevisiae DSY 390 after 40 to 48 hrs by serial dilution method. It counts as functional, organism-based. In outline:
as §3

Data set [20] has as its system Saccharomyces cerevisiae. Kind of data set: Potentiation of fluconazole-induced antifungal activity against Saccharomyces cerevisiae DSY 415 expressing Candida albicans CDR1 assessed as fractional inhibitory concentration at 0.1 uM after 40 to 48 hrs by checkerboard assay. In kind it is functional. In outline: as §2
In data set [21] the test system is Saccharomyces cerevisiae. The data set can be described thus: Potentiation of fluconazole-induced antifungal activity against Saccharomyces cerevisiae DSY 426 expressing Candida albicans FLU1 assessed as fractional inhibitory concentration at 0.1 uM after 40 to 48 hrs by checkerboard assay. In kind it is functional. The essentials:
as §2

The subject of data set [22] is Saccharomyces cerevisiae. The data set can be described thus: Potentiation of fluconazole-induced antifungal activity against Saccharomyces cerevisiae DSY 426 expressing Candida albicans FLU1 assessed as fractional inhibitory concentration at 3.1 uM after 40 to 48 hrs by checkerboard assay. In kind it is functional. The essentials: (§4)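 This was a checkerboard in a modified NCCLS microdilution: fluconazole and second agent were each serially diluted in saline and combined in all concentration pairs. Pump-expressing or null S. cerevisiae inoculum was 1.0 × 10^4 CFU/mL in YPD, with OD630 read before and after 40-48 h at 30 °C. FIC used IC50 as endpoint. FLU levels for FIC were 0.5 µM (null), 50 µM (CDR1, MDR1), 1.56 µM (CDR2) and 3.13 µM (FLU1).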

Data set [23] relates to Saccharomyces cerevisiae. Kind of data set: Potentiation of fluconazole-induced antifungal activity against Saccharomyces cerevisiae DSY 417 expressing Candida albicans CDR2 assessed as fractional inhibitory concentration at 3.1 uM after 40 to 48 hrs by checkerboard assay. It counts as functional. In outline: as §4
The subject of data set [24] is Saccharomyces cerevisiae. The data set can be described thus: Potentiation of fluconazole-induced antifungal activity against Saccharomyces cerevisiae DSY 390 assessed as fractional inhibitory concentration at 3.1 uM after 40 to 48 hrs by checkerboard assay. It counts as functional. The essentials:
as §4

Data set [25] deals with Saccharomyces cerevisiae. Kind of data set: Potentiation of fluconazole-induced antifungal activity against Saccharomyces cerevisiae DSY 415 expressing Candida albicans CDR1 assessed as fractional inhibitory concentration at 3.1 uM after 40 to 48 hrs by checkerboard assay. In kind it is functional. The essentials: as §4
Data set [26] has as its system Saccharomyces cerevisiae. The data set can be described thus: Potentiation of fluconazole-induced antifungal activity against Saccharomyces cerevisiae DSY 416 expressing Candida albicans MDR1 assessed as fractional inhibitory concentration at 3.1 uM after 40 to 48 hrs by checkerboard assay. In kind it is functional. The essentials:
as §4

SMILES strings stand for the structures. In brackets after ≈: the same amount, converted by molar mass. Activity calls are given as the source filed them. The calls are words filed in the database; no cut-off is given here. Where only a bound is given, the exact number is not on record here.

Consider `CC(=O)O[C@H]1C=C2[C@@H]3CC[C@H]([C@H](C)CCCC(C)C)[C@@]3(C)C[C@@H]3O[C@@]23[C@@]2(CO)CC[C@H](O)C[C@]12O`, for which the concentration for half-maximal inhibition (IC50) was 31 µM in [1]; greater than 104 µM in data set [7]; greater than 104 µM in data set [8]; greater than 30 µM in [9]; less than 4 µM in [11]. Besides, the “fractional inhibitory concentration index (FICI)” value in data set [2] stood at 1.26; in [3] it was 0.05; in [4], 1.85; in data set [6], 1.6; in data set [10] it was 0.88. Moreover, the Activity entry in [5] is reported as “Non-toxic”.

For the compound `CC(=O)OC[C@]12CC[C@H](OC(C)=O)C[C@]1(O)[C@@H](OC(C)=O)C=C1[C@@H]3CC[C@H]([C@H](C)CCCC(C)C)[C@@]3(C)C[C@@H]3O[C@@]132`, the result in data set [12] was inactive.

Take `C[C@@H]1[C@H](O)[C@@H](C)/C=C/C=C/C=C/C=C/C=C/C=C/C=C/[C@H](O[C@@H]2O[C@H](C)[C@@H](O)[C@H](N)[C@@H]2O)C[C@@H]2O[C@](O)(C[C@@H](O)C[C@@H](O)[C@H](O)CC[C@@H](O)C[C@@H](O)CC(=O)O[C@H]1C)C[C@H](O)[C@H]2C(=O)O` [AMPHOTERICIN B]: the “fractional inhibitory concentration index (FICI)” value in data set [13] was determined as 1.85; in data set [15], 1.42; in data set [16] it was 1.58; in [20], 0.89; in data set [21], 0.97. For the same compound, the IC50 in [14], in data set [17], in [18], in data set [19] and in data set [9] was 0.55 µM each time. Further, the MIC in data set [14], in [17], in [18], in data set [19] and in data set [9] was 0.75 µM (≈ 0.693 µg/mL) each time.

Consider `CC(C)[C@@H]1OC(=O)[C@@H](Cc2ccccc2)N(C)C(=O)[C@H](C(C)C)OC(=O)[C@@H](Cc2ccccc2)N(C)C(=O)[C@H](C(C)C)OC(=O)[C@@H](Cc2ccccc2)N(C)C1=O` [BEAUVERICIN], for which the “fractional inhibitory concentration index (FICI)” value amounted to 2 in data set [22]; 1.3 in data set [23]; 2.57 in [24]; 0.045 in data set [25]; 2 in data set [26].

With `OC(Cn1cncn1)(Cn1cncn1)c1ccc(F)cc1F` [FLUCONAZOLE], the IC50 in data set [14] was 35 µM; in [17], greater than 400 µM; in [18], 15 µM; in data set [19], 3.5 µM; in [9] it was 300 µM. The minimum inhibitory concentration (MIC) in [14] was 50 µM (≈ 15.3 µg/mL); in data set [17], greater than 400 µM; in data set [18], 25 µM (≈ 7.66 µg/mL); in data set [19], 8 µM (≈ 2.45 µg/mL); in [9], 400 µM (≈ 123 µg/mL).
